MPTP inh = permeability transition pore inhibition | AID 602449 | inhibition, % at 10 µM | actives 1.4% (n = 360,000) | isolated mouse mitochondria, Ca2+ swelling absorbance, 30 min;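 active = inhibition of 50% or more, scaled per plate between neutral and stimulator controls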
GRIN3A LBD mod = NR3A (human) ligand-binding domain modulation. NR3A LBD differential scanning fluorimetry, Tm shift; 0% = protein alone, 100% = glycine-bound protein. Tm shift relative to glycine control, % at 25 µM. actives 2.5% (n = 340,000);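 active = melting temperature shift of at least 10% of the positive control shift, at one fixed dose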
SENP1 inh = SENP1 (human) catalytic domain inhibition; recombinant SENP1 catalytic domain, CyPet-SUMO1-YPet FRET cleavage; inhibition, % at 10 µM; actives 0.21% (n = 360,000); AID 624204;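 active = inhibition at least 30% at 10 µM, raw YFP signal under a set limit, fluorescence ratio 0.5 to 1.5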
Target sequence (Q9P0U3 419-644 limits assumed): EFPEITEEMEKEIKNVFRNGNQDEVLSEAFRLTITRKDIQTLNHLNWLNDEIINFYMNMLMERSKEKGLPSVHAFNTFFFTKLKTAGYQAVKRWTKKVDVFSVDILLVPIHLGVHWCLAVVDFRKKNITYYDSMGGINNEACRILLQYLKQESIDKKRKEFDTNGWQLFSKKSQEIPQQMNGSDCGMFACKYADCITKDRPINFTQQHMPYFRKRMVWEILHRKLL
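system = hSENP1 catalytic domain, recombinant | reagent = SFCypet-SUMO1-SFYpet substrate at 25 nM | doses = one dose per compound, 10 µM, 0.5% DMSO | incubation = enzyme reaction for 50 min at room temperature, dark | measured by = FRET, CFP and YFP emission | controls = no-enzyme low, enzyme-DMSO high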
EBI2 antag = antagonists of human EBI2 receptor; P32249; EBI2 beta-arrestin recruitment, luminescence, 7a,25-OHC stimulated; inhibition, % at 5 µM; actives 0.81% (n = 360,000); AID 651636; in the data active = inhibition above about 38%;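 note: enzyme fragment complementation signal reports receptor beta-arrestin coupling in cells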
Target sequence (P32249 whole entry, looked up, the tested form may be a part): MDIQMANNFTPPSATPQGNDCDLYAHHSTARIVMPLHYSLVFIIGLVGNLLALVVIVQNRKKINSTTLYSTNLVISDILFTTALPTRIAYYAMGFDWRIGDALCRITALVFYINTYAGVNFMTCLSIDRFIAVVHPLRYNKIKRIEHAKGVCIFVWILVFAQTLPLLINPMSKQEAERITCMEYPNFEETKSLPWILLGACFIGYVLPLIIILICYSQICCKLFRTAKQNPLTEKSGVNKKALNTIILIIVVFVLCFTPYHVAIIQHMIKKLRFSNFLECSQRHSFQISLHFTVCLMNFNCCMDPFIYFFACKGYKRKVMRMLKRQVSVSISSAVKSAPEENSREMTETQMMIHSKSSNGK
Each line names hits and unclear results; the compound was inactive in the other large screens. Compounds with a hit are over-represented: about 4.4% of the library has one in this group of screens.

CN1CCN(C2CN(Cc3ccc([N+](=O)[O-])cc3)S(=O)(=O)C2)CC1 (stereo not drawn)	none (no result: GRIN3A LBD mod)
CCC(C)NC(=O)Cn1cnc2sc(C)c(S(=O)(=O)N3CCN(c4ncccn4)CC3)c2c1=O (stereo not drawn)	GRIN3A LBD mod 14
O=C(Nc1ccccc1)c1oc2ccccc2c1NC(=O)C1CC1	GRIN3A LBD mod 13
CCOCC(=O)Nc1ccc(S(=O)(=O)NCCc2ccccc2)cc1	GRIN3A LBD mod 11.4
COc1ccc(C(=O)Nc2ccc(Nc3ccccc3)cc2)cc1OC	none
O=C(NN1C(=O)/C(=C/c2ccc(O)c(O)c2)SC1=S)c1ccccc1	GRIN3A LBD mod 13
COc1cccc(/C(C)=N/Nc2ccc(S(=O)(=O)N3CCCCC3)cn2)c1	none
O=C(Nc1ccc2nc(-c3cccs3)[nH]c2c1)c1cccs1	GRIN3A LBD mod 25.6
Cc1cc(C(=O)COC(=O)c2ccc(N)c([N+](=O)[O-])c2)c(C)n1-c1ccc2c(c1)OCO2	none
N#C/C(=C\c1ccc([N+](=O)[O-])o1)c1nc2ccccc2[nH]1	GRIN3A LBD mod 22 (no result: MPTP inh, SENP1 inh, EBI2 antag)
O=S(=O)(NN=Cc1ccc(O)cc1O)c1cc(Cl)c(Cl)cc1Cl	GRIN3A LBD mod 22
O=C(/C=C/c1ccc2c(c1)OCO2)NCCSCc1ccc(Cl)cc1Cl	none
S=C(NCc1ccccc1)NCc1cccc(Cl)c1	none
Cc1cc(=O)[nH]c(SCC(=O)Nc2ccc(F)cc2)c1C#N	none
O=C(CCNS(=O)(=O)c1ccccc1F)NC1CCCCCC1	none
Cc1ccc(NC(=O)c2ccc(NC(=O)c3ccccc3)cc2)cc1C	GRIN3A LBD mod 17
COc1cnn(-c2ccc(C)cc2)c(=O)c1SCc1ccccc1	none
C/C(=N\Nc1ccc([N+](=O)[O-])cc1)c1ccc(O)cc1	GRIN3A LBD mod 23
Cc1cc(SCC(=O)c2cccs2)n2nc(C)c(-c3ccccc3)c2n1	none
Nc1nonc1-n1nnc(C(=O)N/N=C/c2cccc(Cl)c2)c1CN1CCCCCC1	none
C/C(=N\N=C1\NC(=O)C(CC(=O)Nc2ccc(Cl)cc2)S1)c1ccco1 (stereo not drawn)	none
COc1cc2nc(SCc3ccc(C(F)(F)F)cc3)n(Cc3cccs3)c(=N)c2cc1OC	GRIN3A LBD mod 24
CC1=NOC(=O)/C1=C/c1ccc(O)c(Cl)c1	GRIN3A LBD mod 20
CCCc1c(C(=O)N/N=C/c2c(OC)ccc3ccccc23)nnn1-c1nonc1N	GRIN3A LBD mod 31
Cc1cccc(C2=NN(c3ccccc3)[C@H](CO)[C@H]2c2ccc(Cl)cc2)c1	GRIN3A LBD mod 23
N#C/C(=N/Nc1ccc(S(=O)(=O)N2CCOCC2)cc1)C(N)=O	none
COc1ccc(NC(=O)O/N=C/c2ccc(Br)cc2)cc1	GRIN3A LBD mod 34
O=C(CCNS(=O)(=O)c1ccc(OC(F)(F)F)cc1)NC1CC1	none
NS(=O)(=O)c1cccc(NC(=O)COC(=O)c2cc(-c3ccc(Cl)cc3)nc3ccccc23)c1	GRIN3A LBD mod 34
Cc1c(Cl)c([N+](=O)[O-])nn1CCCC(=O)Nc1cccc(O)c1	GRIN3A LBD mod 12
COc1ccc(NS(=O)(=O)c2cccc(NC(=O)CCC(=O)c3ccc(Cl)cc3)c2)cc1	GRIN3A LBD mod 26
O=C(CN1C(=O)NC2(CCCC2)C1=O)Nc1ccccc1N1CCCCC1	none
CCC(C)(C(=O)Nc1c(C)cccc1C)N(C)C(=O)c1ccc2ccccc2n1 (stereo not drawn)	none
O=C(O)c1cccnc1	GRIN3A LBD mod 14
Cc1ccc(S(=O)(=O)c2c(N)n(/N=C/c3ccco3)c3nc4ccccc4nc23)cc1C	EBI2 antag 46.1
O=C(Nc1ccc2c(c1)CCC2)c1cc(S(=O)(=O)Nc2ccc(F)cc2)c(Cl)cc1Cl	GRIN3A LBD mod 31
O=C(NNC(=S)NC(=O)c1ccccc1[N+](=O)[O-])c1ccccc1O	none
COc1cc(NC(=O)Nc2ccc3c(c2)OCO3)cc(OC)c1OC	GRIN3A LBD mod 26.1
O=C(Nc1ccc(Nc2ccccc2)cc1)c1ccccc1	GRIN3A LBD mod 13 (no result: MPTP inh, SENP1 inh, EBI2 antag)
CCN(CC)S(=O)(=O)c1ccc2c(c1)c(=O)c(C(=O)NCCCN(C)c1ccccc1)cn2C	none
O=C(COC(=O)c1cccnc1Cl)c1ccc(OC(F)F)cc1	none
COc1cc(/C=C/c2nc3ccccc3c(=O)[nH]2)cc(Br)c1O	GRIN3A LBD mod 23.1
CN(C)c1ccc(/C=N/NC(=O)c2nnn(-c3nonc3N)c2COc2ccc(F)cc2)cc1	GRIN3A LBD mod 11
COc1ccc(/C=N/NS(=O)(=O)c2ccccc2)cc1OC(=O)c1ccc(C)cc1	GRIN3A LBD mod 19
c1ccc(CNc2nc(-c3cccnc3)nc3ccccc23)cc1	none
CC1(C)C=Cc2c(c3c(c4c(=O)c(-c5ccc(O)cc5)coc24)OC(C)(C)CC3)O1	none
O=C(CN1CCN(Cc2ccccc2Cl)CC1)N=Nc1c(O)[nH]c2ccccc12	none
O=C(CN1c2ccccc2Sc2ccccc21)N/N=C/c1ccc(Cl)cc1Cl	GRIN3A LBD mod 14.8
COc1c(CC=C(C)C)cc(C2CC(=O)c3c(O)cc(O)cc3O2)c(CC=C(C)C)c1O (stereo not drawn)	GRIN3A LBD mod 21.5 (no result: MPTP inh, SENP1 inh, EBI2 antag)
COc1ccc(N=c2oc3cc(O)ccc3cc2C(=O)Nc2ccccn2)cc1OC	GRIN3A LBD mod 15
O=C1NC(Cc2c[nH]c3ccccc23)C(=O)N1Cc1ccccc1 (stereo not drawn)	none
COc1ccc(N2C(=O)N3[C@H](c4cccc(C)c4)[C@@H]4C(=O)N(Cc5ccccc5)C(=O)[C@@H]4[C@]3(Cc3ccccc3)C2=O)cc1	none (no result: MPTP inh, SENP1 inh, EBI2 antag)
COc1cccc(CN2CC(C(=O)NCc3ccc(Cl)s3)CCC2=O)c1 (stereo not drawn)	none
COc1cc(/C=C2/C(=O)ON=C2C)cc(Cl)c1O	GRIN3A LBD mod 26
COc1ccc(-n2c(SCC(=O)NCc3cccs3)nc3[nH]ncc3c2=O)cc1	none
CCCCOc1ccc(C(=O)Nn2cnnc2)cc1	GRIN3A LBD mod 14
CCN(CC)C(=O)Oc1cc(=O)n2c3c(cccc13)CCC2	GRIN3A LBD mod 20
O=C(NNC(=S)NC(=O)c1ccccc1[N+](=O)[O-])c1ccccc1[N+](=O)[O-]	none
C/C(=N\Nc1cccc([N+](=O)[O-])c1)c1cc2ccccc2o1	GRIN3A LBD mod 29
CCCN1C(=O)/C(=C/c2ccco2)SC1=Nc1ccc(OC)cc1	GRIN3A LBD mod 21
CC(/C=C1\SC(=S)N(CCC(=O)Nc2ccccc2O)C1=O)=C\c1ccccc1	GRIN3A LBD mod 19.9
Cc1cccc(OCC(=O)N=Nc2c(O)[nH]c3ccc([N+](=O)[O-])cc23)c1	none (no result: MPTP inh, SENP1 inh, EBI2 antag)
CC(N)=Nc1ccc([N+](=O)[O-])cc1	none
Cc1ccc(C)c(OCCCNCc2ccccc2)c1	none
CCN(CC)C(=O)C1CCCN(C(=O)c2cc(COc3ccc4ncccc4c3)on2)C1 (stereo not drawn)	none
COc1cc(NC(=O)c2ccc([N+](=O)[O-])o2)ccc1NC(=O)c1cccs1	GRIN3A LBD mod 24
Cc1cc(=O)[nH]c(SCC(=O)Nc2c(C)n(C)n(-c3ccccc3)c2=O)c1C#N	none
CN1C(C(=O)NCc2ccccc2)CC2Cn3c(nc4cc5ccccc5cc43)C21 (stereo not drawn)	GRIN3A LBD mod 12

High-throughput results: PubChem BioAssay, Sanford-Burnham Center for Chemical Genomics
